Assay results taken from ChEMBL document CHEMBL1146746, “Propargylic sulfones possessing a 2-nitroimidazole function: novel hypoxic-cell radiosensitizers with intracellular non-protein thiol depletion ability” (Bioorg Med Chem Lett, 2004).

What was measured:
[1] = Partition coefficient in octanol to water system; format: physicochemical
[2] = Second order rate constant determined for the reaction of compound with GSH in phosphate buffer at a pH of 7.5
Outline: (§1)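 Test compound and GSH reacted in phosphate buffer at 37 °C, pH 7.5 for lines 2 and 3 and pH 8.5 for line 4. Aliquots were taken at set times and quenched into phosphate buffer containing 0.2 mM Ellman's reagent (DTNB). Unreacted GSH was measured by UV absorbance at 412 nm. Second-order rate constant k₂ for nucleophilic GSH addition is given in mM⁻¹ h⁻¹.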

[3] = Second order rate constant was determined for the reaction of compound with GSH in phosphate buffer at a pH of 8.5; outline: as §1
[4] = Second order rate constant was determined for the reaction of compound with GSH in phosphate buffer at a pH of 7.5; outline: as §1

Po/w [1] | k2 [2] | k2 [3] | k2 [4] | SMILES
15 | 3 m M-1 hr-1 | 17 m M-1 hr-1 |  | CC(=O)OC(CC#CCS(=O)(=O)c1ccc([N+](=O)[O-])cc1)Cn1ccnc1[N+](=O)[O-] (stereo not given)
 |  | 0.8 m M-1 hr-1 |  | CC(=O)OC(CC#CCSc1ccc([N+](=O)[O-])cc1)Cn1ccnc1[N+](=O)[O-] (stereo not given)
22.2 |  | 0.7 m M-1 hr-1 | 0.2 m M-1 hr-1 | CC(=O)OC(CC#CCS(=O)(=O)c1ccccc1)Cn1ccnc1[N+](=O)[O-] (stereo not given)
2.2 |  | 8.6 m M-1 hr-1 | 1.1 m M-1 hr-1 | O=C(O)CCC(=O)OC(CC#CCS(=O)(=O)c1ccc([N+](=O)[O-])cc1)Cn1ccnc1[N+](=O)[O-] (stereo not given)
